Paper PMC7981784 (Journal of medicinal chemistry, 2020)

Columns and labels:
HL60 (No MLL fusion) = test: Cell growth inhibition assay; assay type: cell-based, human; settings: ratio of cell growth IC50 values
HOXA9 gene expression [1] = test: Pharmacodynamics in MV4; assay type: in vivo, mice; settings: for effect in suppressing expression of HOXA9 gene: single intravenous dose 10 mg/kg, 24 hr, MV4;11 tumors in mice
Outline: (§1)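 Mice bearing subcutaneous MV4;11 xenografts received a single IV dose of vehicle or test compound: 10 mg/kg with tumors taken at 24 h, or 25 mg/kg with tumors taken at 6, 24 and 48 h; 3 mice per time point. Tumors were snap-frozen in liquid N2 and powdered. Total RNA was reverse-transcribed and HOXA9 and MEIS1 quantified by TaqMan real-time PCR. Comparative Ct method, normalized to GAPDH, expressed relative to vehicle.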

SCID mice = test: Tolerability studies in mice; assay type: in vivo
Outline: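 Female SCID mice, three per group, were dosed with test compound on days 1, 3 and 5 for one week. Mice were weighed and checked for clinical signs of toxicity. Weight loss greater than 10% was counted as toxic.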

MEIS1 gene expression [2] = test: Pharmacodynamics in MV4; assay type: in vivo, mice; settings: single intravenous dose 25 mg/kg; 6, 24 and 48 h
Outline: as §1

MV4;11 xenograft tumor = test: In vivo antitumor efficacy in the MV4
Outline: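 Female C.B-17 SCID mice received 5 × 10^6 MV4;11 cells subcutaneously in the flank, in 1:1 PBS/Matrigel (final Matrigel 5 mg/mL). At tumor volumes of 60–140 mm3, mice were randomized into groups of 7. Test compound was given IV in 10% PEG 400:3% Cremophor EL:87% PBS at 10 or 25 mg/kg, every other day, 3 times per week, for 11 doses; controls got vehicle. Caliper volume = (A×B2)/2. Tumor volume and body weight were measured 2–3 times weekly during treatment and at least weekly afterwards.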

MEIS1 gene expression [3] = settings: single dose 50 mg/kg intravenous; previous study; cited from earlier work
HOXA9 gene expression [4] = settings: single dose 50 mg/kg intravenous; previous study; cited from earlier work
[5] = 25 mg/kg every other day (three times a week) for one week
[6] = intravenous 10 mg/kg every other day (three times a week) for one week

| Compound | cellular selectivity for MV4;11 and MOLM-13 cell lines over HL-60 cell line (HL60 (No MLL fusion)) [times] | effect in suppressing expression of HOXA9 gene (HOXA9 gene expression [1]) | animal weight loss (SCID mice; [5]) [%] | tolerability (SCID mice; [6]) | cellular selectivity for MLL leukemia cells over HL-60 (non-MLL leukemia cells) (HL60 (No MLL fusion)) [fold] | other results |
| --- | --- | --- | --- | --- | --- | --- |
| COC(=O)N[C@H]1CCC[C@@H]1[C@](CN(C)C)(c1cccc(F)c1)C1CCN(CC2CN(c3ccc(S(=O)(=O)C4CN(C(=O)/C=C/CN(C)C)C4)cc3)C2)CC1 [Compound 9, Methyl ((1S,2R)-2-((S)-2-(dimethylamino)-1-(1-((1-(4-((1-((E)-4-(dimethylamino)but-2-enoyl)azetidin-3-yl)sulfonyl)phenyl)azetidin-3-yl)methyl)piperidin-4-yl)-1-(3-fluorophenyl)ethyl)cyclopentyl)carbamate] | > 300 | – | – | – | – | – |
| COC(=O)N[C@H]1CCC[C@@H]1[C@](CN1CCC1)(c1cccc(F)c1)C1CCN(CC2CN(c3ccc(S(=O)(=O)C4CN(C(=O)/C=C/CN(C)C)C4)cc3)C2)CC1 [Compound 10, Methyl ((1S,2R)-2-((S)-2-(azetidin-1-yl)-1-(1-((1-(4-((1-((E)-4-(dimethylamino)but-2-enoyl)azetidin-3-yl)sulfonyl)phenyl)azetidin-3-yl)methyl)piperidin-4-yl)-1-(3-fluorophenyl)ethyl)cyclopentyl)carbamate] | > 300 | significant but modest effect | > 10 | well tolerated | – | – |
| COC(=O)N[C@H]1CCC[C@@H]1[C@](CN1CCC1)(c1cccc(F)c1)C1CCN(CC2CN(c3ccc(S(=O)(=O)C4CN(C(=O)/C=C/CN5CCC5)C4)cc3)C2)CC1 [Compound 14, Methyl ((1S,2R)-2-((S)-2-(azetidin-1-yl)-1-(1-((1-(4-((1-((E)-4-(azetidin-1-yl)but-2-enoyl)azetidin-3-yl)sulfonyl)phenyl)azetidin-3-yl)methyl)piperidin-4-yl)-1-(3-fluorophenyl)ethyl)cyclopentyl)carbamate] | – | – | – | – | > 700 | – |
| COC(=O)N[C@H]1CCC[C@@H]1[C@](CN1CCC1)(c1cccc(F)c1)C1CCN(CC2CN(c3ccc(S(=O)(=O)C4CN(C(=O)/C=C/CN5CCCC5)C4)cc3)C2)CC1 [Compound 15, Methyl ((1S,2R)-2-((S)-2-(azetidin-1-yl)-1-(3-fluorophenyl)-1-(1-((1-(4-((1-((E)-4-(pyrrolidin-1-yl)but-2-enoyl)azetidin-3-yl)sulfonyl)phenyl)azetidin-3-yl)methyl)piperidin-4-yl)ethyl)cyclopentyl)carbamate] | – | significant but modest effect | > 10 | well tolerated | > 200 | – |
| COC(=O)N[C@H]1CCC[C@@H]1[C@](CN1CCC1)(c1cccc(F)c1)C1CCN(CC2CN(c3ccc(S(=O)(=O)C4CN(C(=O)/C=C/CN5CCCCC5)C4)cc3)C2)CC1 [Compound 16, Methyl ((1S,2R)-2-((S)-2-(azetidin-1-yl)-1-(3-fluorophenyl)-1-(1-((1-(4-((1-((E)-4-(piperidin-1-yl)but-2-enoyl)azetidin-3-yl)sulfonyl)phenyl)azetidin-3-yl)methyl)piperidin-4-yl)ethyl)cyclopentyl)carbamate] | – | significant but modest effect | – | well tolerated | – | suppression of MEIS1 gene expression in tumor tissue (MEIS1 gene expression [2]): effectively suppresses; effect on tumor growth over vehicle control (MV4;11 xenograft tumor; 10 mg/kg IV every other day, 3 times per week, 11 doses): no effect on tumor growth; body weight change and drug-related toxicity (MV4;11 xenograft tumor; 10 or 25 mg/kg IV, during and after treatment): no significant weight change; suppression of HOXA9 gene expression in tumor tissue (HOXA9 gene expression [1]; single intravenous dose 25 mg/kg, 6, 24 and 48 h): effectively suppresses; tolerability (SCID mice; [5]): well tolerated |
| COC(=O)N[C@H]1CCC[C@@H]1[C@](C#N)(c1cccc(F)c1)C1CCN(CC2CN(c3ccc(S(=O)(=O)C4CN(C(=O)/C=C/CN(C)C)C4)cc3)C2)CC1 [Compound M-525] | – | – | – | – | – | suppression of MEIS1 gene expression in MV4;11 xenograft tumor tissue (MEIS1 gene expression [3]): strong suppression; suppression of HOXA9 gene expression in MV4;11 xenograft tumor tissue (HOXA9 gene expression [4]): strong suppression |
